In ChEMBL document CHEMBL5653631, “A Potent and Selective ULK1 Inhibitor Suppresses Autophagy and Sensitizes Cancer Cells to Nutrient Stress” (iScience, 2018) one finds inhibition and fold change (FC) data, which are given here for three molecules.

Assay [1] has as its target T1, Serine/threonine-protein kinase Nek2 (Homo sapiens) (UniProt P51955).
T1 sequence (whole entry): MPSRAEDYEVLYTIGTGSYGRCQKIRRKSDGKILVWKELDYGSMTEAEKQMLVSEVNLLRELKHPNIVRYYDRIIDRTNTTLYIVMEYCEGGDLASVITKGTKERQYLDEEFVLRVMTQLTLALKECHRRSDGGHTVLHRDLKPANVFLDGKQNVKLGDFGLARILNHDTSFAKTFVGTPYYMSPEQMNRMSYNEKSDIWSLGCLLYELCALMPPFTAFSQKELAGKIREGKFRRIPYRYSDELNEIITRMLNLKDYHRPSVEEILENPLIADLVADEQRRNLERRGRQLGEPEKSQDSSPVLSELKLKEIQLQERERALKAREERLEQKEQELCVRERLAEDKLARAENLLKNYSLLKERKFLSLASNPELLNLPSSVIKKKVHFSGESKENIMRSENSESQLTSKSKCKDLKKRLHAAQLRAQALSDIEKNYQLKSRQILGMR
In words: Inhibition of human recombinant NEK2 at 40 nM in presence of ATP by radiometric assay relative to control.

Assay [2] deals with ALK tyrosine kinase receptor (Homo sapiens) (UniProt Q9UM73). In words: Inhibition of human recombinant ALK at 40 nM related to control ULK1. The method in brief: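 Radiometric activity assays in a panel of 327 human recombinant kinases, each run in duplicate at one inhibitor concentration. Activity remaining is expressed as percent of vehicle control, and percent inhibition is calculated as 100% minus percent activity remaining.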
ALK tyrosine kinase receptor (Homo sapiens), sequence (Q9UM73 19-1620 limits assumed): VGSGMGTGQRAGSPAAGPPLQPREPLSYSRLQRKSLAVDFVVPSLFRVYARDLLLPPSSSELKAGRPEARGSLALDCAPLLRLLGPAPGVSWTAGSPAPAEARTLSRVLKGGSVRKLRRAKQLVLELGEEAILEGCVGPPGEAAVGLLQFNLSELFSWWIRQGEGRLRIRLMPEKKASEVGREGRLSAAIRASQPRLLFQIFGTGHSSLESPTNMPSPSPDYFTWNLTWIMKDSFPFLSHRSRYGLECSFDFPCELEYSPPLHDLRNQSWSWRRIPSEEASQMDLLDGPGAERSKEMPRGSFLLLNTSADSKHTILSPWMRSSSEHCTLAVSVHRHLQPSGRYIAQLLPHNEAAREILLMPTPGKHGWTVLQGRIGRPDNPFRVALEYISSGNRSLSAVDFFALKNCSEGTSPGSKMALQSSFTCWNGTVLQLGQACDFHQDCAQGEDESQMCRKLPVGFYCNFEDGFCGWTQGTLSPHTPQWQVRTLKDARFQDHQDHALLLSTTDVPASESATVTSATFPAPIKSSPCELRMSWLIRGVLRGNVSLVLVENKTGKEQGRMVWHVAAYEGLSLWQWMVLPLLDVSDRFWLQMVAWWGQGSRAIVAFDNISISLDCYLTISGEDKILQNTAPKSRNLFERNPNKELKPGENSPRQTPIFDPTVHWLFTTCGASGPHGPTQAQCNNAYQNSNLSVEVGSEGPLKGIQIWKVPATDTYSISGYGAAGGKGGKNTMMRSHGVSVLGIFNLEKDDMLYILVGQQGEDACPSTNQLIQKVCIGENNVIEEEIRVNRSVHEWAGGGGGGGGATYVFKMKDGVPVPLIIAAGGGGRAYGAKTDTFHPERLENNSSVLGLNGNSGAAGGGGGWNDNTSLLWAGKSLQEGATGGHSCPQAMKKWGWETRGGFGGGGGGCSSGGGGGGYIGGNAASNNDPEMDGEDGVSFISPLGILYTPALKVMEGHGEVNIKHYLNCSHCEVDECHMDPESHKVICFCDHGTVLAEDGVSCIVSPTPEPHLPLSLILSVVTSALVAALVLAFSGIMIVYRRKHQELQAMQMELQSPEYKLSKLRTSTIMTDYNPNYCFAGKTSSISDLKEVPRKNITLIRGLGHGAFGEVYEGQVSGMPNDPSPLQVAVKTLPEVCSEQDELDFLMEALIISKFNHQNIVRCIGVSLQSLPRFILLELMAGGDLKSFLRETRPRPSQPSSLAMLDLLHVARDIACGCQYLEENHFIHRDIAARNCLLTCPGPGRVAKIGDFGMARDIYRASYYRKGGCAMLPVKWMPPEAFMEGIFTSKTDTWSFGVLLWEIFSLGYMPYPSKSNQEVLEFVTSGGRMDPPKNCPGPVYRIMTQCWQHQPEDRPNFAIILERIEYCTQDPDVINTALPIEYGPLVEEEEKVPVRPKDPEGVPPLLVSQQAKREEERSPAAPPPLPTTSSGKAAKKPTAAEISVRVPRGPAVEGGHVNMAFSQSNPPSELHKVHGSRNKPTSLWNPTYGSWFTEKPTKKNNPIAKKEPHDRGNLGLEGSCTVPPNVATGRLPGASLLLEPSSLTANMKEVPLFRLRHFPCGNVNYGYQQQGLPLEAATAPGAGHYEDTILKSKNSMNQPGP

For assay [3], the target named is Insulin receptor-related protein (Homo sapiens) (UniProt P14616). Description: Inhibition of human recombinant IRR at 40 nM related to control ULK1.
Insulin receptor-related protein (Homo sapiens), sequence (P14616 27-742 limits assumed): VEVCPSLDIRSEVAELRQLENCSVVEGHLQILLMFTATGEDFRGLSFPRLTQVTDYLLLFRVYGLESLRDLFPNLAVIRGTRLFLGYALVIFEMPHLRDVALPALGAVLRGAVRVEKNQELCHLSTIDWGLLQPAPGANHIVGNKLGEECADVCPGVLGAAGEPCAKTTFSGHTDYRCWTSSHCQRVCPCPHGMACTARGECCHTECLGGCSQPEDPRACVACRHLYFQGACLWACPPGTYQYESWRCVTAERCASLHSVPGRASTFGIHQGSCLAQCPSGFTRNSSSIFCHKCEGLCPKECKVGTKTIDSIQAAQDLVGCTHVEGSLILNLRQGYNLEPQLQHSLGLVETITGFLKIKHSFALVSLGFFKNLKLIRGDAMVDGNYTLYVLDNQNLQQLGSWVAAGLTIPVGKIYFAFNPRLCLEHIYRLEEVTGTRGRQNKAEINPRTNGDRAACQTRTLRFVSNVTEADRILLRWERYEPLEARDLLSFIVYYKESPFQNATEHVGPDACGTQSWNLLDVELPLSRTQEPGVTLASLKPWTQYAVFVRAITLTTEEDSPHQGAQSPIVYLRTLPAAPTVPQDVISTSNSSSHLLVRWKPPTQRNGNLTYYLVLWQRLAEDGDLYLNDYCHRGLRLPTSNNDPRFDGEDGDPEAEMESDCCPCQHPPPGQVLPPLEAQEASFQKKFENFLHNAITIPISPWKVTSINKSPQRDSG
Insulin receptor-related protein (Homo sapiens), sequence (P14616 747-1297 limits assumed): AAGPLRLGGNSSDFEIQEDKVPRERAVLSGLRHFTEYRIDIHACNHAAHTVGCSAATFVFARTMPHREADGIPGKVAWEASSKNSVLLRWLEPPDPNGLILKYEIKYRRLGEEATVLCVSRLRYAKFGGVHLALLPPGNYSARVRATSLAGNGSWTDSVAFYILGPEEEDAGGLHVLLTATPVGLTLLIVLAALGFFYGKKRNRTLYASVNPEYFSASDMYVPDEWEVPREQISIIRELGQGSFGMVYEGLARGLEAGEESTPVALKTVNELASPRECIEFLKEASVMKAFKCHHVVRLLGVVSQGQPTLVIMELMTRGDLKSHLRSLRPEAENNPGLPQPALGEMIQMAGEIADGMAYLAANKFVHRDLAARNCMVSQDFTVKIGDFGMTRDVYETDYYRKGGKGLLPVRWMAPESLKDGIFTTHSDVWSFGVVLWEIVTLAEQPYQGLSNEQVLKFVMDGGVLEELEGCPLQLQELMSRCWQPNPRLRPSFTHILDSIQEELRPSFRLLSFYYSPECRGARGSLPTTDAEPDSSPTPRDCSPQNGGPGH
Assay [4] concerns the target Mitogen-activated protein kinase kinase kinase 9 (Homo sapiens) (UniProt P80192). Description: Inhibition of human recombinant MLK1 at 500 nM in presence of ATP by radiometric assay relative to control.
Assay [5] has as its target T2, Serine/threonine-protein kinase ICK (Homo sapiens) (UniProt Q9UPZ9).
T2 sequence (whole entry): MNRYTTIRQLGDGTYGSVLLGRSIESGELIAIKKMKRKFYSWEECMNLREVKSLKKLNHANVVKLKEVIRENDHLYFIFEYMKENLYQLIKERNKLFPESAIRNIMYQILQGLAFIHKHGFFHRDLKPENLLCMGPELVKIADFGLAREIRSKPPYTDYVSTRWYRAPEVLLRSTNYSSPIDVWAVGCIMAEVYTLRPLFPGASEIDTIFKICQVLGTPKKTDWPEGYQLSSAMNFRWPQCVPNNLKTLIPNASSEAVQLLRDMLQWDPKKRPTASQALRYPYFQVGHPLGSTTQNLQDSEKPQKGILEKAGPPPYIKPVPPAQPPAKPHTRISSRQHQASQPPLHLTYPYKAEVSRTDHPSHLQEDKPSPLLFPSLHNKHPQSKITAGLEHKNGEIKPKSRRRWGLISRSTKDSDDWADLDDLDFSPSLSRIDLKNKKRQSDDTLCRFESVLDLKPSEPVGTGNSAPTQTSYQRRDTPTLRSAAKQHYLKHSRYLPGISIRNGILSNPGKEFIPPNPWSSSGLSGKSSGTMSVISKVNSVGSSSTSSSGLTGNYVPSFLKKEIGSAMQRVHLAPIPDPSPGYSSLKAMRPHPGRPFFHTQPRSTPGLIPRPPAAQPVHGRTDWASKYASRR
In words: Inhibition of human recombinant ICK at 500 nM related to control ULK1.

The target in assay [6] is Cyclin-dependent kinase 4 (Homo sapiens) (UniProt P11802). In words: Inhibition of human recombinant CDK4 at 15 nM in presence of ATP by radiometric assay relative to control.
Cyclin-dependent kinase 4 (Homo sapiens), sequence (P11802 whole entry): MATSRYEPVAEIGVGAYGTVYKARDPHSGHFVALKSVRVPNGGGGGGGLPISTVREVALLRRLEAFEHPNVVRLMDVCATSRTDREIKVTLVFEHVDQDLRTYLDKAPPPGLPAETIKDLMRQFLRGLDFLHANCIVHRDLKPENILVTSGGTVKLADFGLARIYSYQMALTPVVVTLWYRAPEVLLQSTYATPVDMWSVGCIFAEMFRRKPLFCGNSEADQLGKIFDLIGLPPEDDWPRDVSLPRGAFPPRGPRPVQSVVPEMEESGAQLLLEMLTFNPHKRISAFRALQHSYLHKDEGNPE
For assay [7], the target named is DNA-PK/Ku70/Ku85 (Homo sapiens) (UniProt P78527+P12956+P13010). In words: Inhibition of human recombinant DNAPK at 15 nM related to control ULK1. In kind it is protein-complex assay.
Assay [8] concerns the target Serine/threonine-protein kinase Nek6 (Homo sapiens) (UniProt Q9HC98). In words: Inhibition of human recombinant NEK6 at 15 nM related to control ULK1.
For assay [9], the target named is [Pyruvate dehydrogenase (acetyl-transferring)] kinase isozyme 4, mitochondrial (Homo sapiens) (UniProt Q16654). In words: Inhibition of human recombinant PDHK4 at 15 nM related to control ULK1.
[Pyruvate dehydrogenase (acetyl-transferring)] kinase isozyme 4, mitochondrial (Homo sapiens), sequence (Q16654 whole entry, looked up): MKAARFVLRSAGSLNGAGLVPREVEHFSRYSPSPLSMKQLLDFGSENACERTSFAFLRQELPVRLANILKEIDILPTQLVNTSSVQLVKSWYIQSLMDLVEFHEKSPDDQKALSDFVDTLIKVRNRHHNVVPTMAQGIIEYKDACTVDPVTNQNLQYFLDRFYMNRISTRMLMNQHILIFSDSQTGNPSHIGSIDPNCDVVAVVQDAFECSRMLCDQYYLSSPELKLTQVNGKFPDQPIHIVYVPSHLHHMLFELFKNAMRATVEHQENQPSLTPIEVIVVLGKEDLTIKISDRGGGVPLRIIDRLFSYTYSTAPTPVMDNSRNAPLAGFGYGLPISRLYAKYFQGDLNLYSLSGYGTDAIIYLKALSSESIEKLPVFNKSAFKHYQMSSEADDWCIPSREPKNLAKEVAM
The target in assay [10] is T3, Serine/threonine-protein kinase D3 (Homo sapiens) (UniProt O94806).
T3 sequence (whole entry): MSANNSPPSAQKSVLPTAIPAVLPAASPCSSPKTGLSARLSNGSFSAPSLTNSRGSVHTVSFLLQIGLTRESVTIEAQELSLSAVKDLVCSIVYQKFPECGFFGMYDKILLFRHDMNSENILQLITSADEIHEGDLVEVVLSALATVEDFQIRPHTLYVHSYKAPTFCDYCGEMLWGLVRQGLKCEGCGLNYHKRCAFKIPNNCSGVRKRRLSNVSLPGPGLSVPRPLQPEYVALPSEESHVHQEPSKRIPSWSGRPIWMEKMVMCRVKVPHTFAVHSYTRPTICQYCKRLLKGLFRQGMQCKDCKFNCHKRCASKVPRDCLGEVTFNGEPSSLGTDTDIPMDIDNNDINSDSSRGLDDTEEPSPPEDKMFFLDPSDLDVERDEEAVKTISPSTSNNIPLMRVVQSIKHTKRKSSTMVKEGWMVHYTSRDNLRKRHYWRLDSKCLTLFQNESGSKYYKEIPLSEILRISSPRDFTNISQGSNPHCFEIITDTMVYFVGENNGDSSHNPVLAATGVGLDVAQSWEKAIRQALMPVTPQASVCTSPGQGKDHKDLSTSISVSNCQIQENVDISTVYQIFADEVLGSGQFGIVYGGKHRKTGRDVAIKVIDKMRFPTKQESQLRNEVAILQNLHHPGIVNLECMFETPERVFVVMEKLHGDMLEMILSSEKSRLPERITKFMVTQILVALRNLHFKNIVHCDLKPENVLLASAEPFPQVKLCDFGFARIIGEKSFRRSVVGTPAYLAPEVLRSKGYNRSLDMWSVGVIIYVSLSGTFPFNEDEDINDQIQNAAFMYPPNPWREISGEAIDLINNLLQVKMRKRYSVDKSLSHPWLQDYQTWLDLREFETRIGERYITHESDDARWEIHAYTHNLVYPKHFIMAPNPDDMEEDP
Description: Inhibition of human recombinant PKD3 at 15 nM related to control ULK1.

The term inhibition denotes the relative decrease from the control value, in per cent.

Serine/threonine-protein kinase Nek6 (Homo sapiens), sequence (Q9HC98 whole entry): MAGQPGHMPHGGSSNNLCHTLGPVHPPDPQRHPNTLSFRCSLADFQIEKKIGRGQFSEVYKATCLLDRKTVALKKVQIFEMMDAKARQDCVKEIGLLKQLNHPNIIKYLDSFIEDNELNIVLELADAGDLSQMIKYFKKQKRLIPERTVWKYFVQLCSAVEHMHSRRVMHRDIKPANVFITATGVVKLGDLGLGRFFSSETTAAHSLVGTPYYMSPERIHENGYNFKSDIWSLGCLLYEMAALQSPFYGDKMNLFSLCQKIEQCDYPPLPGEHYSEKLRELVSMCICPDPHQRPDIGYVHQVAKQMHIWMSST
Mitogen-activated protein kinase kinase kinase 9 (Homo sapiens), sequence (P80192 whole entry, looked up): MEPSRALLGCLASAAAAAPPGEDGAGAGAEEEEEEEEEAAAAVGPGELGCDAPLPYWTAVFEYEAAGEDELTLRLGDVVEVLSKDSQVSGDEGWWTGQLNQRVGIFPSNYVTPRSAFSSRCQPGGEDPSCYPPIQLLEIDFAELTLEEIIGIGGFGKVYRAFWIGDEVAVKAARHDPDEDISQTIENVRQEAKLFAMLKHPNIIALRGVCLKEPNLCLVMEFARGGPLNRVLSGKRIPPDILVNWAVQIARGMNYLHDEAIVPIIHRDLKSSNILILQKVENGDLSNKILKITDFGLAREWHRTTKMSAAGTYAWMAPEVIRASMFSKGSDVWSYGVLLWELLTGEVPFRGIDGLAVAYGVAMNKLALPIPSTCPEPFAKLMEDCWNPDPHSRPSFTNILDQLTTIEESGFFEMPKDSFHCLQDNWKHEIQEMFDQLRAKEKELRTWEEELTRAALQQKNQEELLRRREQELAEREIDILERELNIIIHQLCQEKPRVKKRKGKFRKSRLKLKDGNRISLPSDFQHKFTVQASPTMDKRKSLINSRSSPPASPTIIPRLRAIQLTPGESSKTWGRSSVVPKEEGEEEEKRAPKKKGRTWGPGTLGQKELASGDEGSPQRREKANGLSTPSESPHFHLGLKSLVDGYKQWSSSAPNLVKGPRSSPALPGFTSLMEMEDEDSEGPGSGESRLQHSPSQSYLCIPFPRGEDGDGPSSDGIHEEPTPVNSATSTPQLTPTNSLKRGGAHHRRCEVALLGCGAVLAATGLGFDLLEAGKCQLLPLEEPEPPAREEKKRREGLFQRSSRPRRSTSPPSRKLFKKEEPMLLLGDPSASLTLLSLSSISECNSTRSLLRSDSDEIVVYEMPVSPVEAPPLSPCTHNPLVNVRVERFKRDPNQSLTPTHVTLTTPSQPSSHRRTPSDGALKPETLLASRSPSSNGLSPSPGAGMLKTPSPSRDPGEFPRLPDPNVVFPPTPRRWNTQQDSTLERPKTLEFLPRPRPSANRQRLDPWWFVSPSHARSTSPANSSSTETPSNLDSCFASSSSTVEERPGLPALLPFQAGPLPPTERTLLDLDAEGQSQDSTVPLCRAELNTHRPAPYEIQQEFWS

Regarding `O=C(N[C@@H](C1CC1)C(F)(F)F)c1cc(-c2cnn3cc(-c4ccc(F)cc4)cnc23)cs1`, the inhibition in [1] worked out at 0%. Also, the fold change (FC) came out at 0 in [2] and 0.03 in assay [3].
With `CNC(=O)c1ccccc1Oc1nc(Nc2cc(OC)c(OC)c(OC)c2)ncc1Br`, the inhibition in assay [4] turned out to be 87%. In assay [5], the fold change (FC) is 0.04.
In the case of `CC(C)[C@H](NC(=O)c1cc(-c2cnn3cc(-c4ccc(OCCN5CCCCC5)cc4)cnc23)cs1)C(F)(F)F`, the inhibition in [6] was found to be 11%. Besides, the fold change (FC) worked out at 0 in assay [7], 0.01 in assay [8], 0.02 in assay [9] and 0.08 in assay [10].
